# High-throughput results: PubChem BioAssay, Sanford-Burnham Center for Chemical Genomics
# APJ ag = APJ receptor agonism | P35414 | CHO-K1 APJ PathHunter beta-arrestin, luminescence; 0% DMSO wells, 100% apelin | activation, % at 20 µM | hit rate 0.11% among 330,000;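 active = activation more than six SD over the plate average, tested at 20 µM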
# Target sequence (P35414 whole entry, looked up): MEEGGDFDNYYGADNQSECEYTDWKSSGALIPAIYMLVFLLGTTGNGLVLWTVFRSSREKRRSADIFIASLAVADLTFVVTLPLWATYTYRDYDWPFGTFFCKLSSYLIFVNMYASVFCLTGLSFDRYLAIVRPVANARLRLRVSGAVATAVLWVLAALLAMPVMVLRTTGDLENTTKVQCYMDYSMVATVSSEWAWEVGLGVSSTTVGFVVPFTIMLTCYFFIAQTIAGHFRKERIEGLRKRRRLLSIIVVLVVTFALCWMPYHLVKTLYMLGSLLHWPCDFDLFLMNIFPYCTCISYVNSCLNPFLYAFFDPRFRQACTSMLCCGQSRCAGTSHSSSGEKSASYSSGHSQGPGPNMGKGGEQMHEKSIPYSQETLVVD
#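 Test system: CHO-K1 APJ beta-arrestin complementation cell line | Compound: Single test compound dose, 20 µM final, 1% DMSO | Incubation: Compound 90 min 25 °C, reagent 1 h | Measured by: beta-gal luminescence | Read-out basis: APJ–arrestin association signal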
# CXCR6 block = CXCR6 (human) receptor inhibition; CHO-K1 PathHunter CXCR6 beta-arrestin, luminescence; inhibition, % at 20 µM; hit rate 0.36% among 360,000; in the data active = inhibition above about 34%, passing the limit was not always enough;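 note: antagonist mode with CXCL16 agonist at 10 nM final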
# CCR6 antag = antagonists of human CCR6 receptor; P51684; CHO-K1 CCR6 PathHunter beta-arrestin, luminescence, CCL20-stimulated; inhibition, % at 20 µM; hit rate 0.49% among 340,000; AID 493098;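 active = compounds whose inhibition of the agonist-driven luminescence signal at 20 µM reaches about 50%, limit read from the data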;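 note: cells stimulated with CCL20 at 14 nM final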
# APJ antagonist = blocks the human apelin receptor APJ | CHO-K1 APJ beta-arrestin complementation, luminescence | inhibition, % at 20 µM | P35414 | hit rate 0.32% among 330,000;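 active = inhibition above about 40% at 20 µM, limit read from the data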;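 note: cells challenged with 10 nM apelin-13 agonist together with compound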
# EBI2 block = antagonists of human EBI2 receptor. P32249. EBI2 beta-arrestin recruitment, luminescence, 7a,25-OHC stimulated. hit rate 0.81% among 360,000. inhibition, % at 5 µM. AID 651636; in the data active = inhibition above about 38%;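 note: enzyme fragment complementation signal reports receptor beta-arrestin coupling in cells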
# EBI2 conf = confirmation of human EBI2 receptor antagonists. shares compounds with EBI2 block. EBI2 beta-arrestin luminescence, 7a,25-OHC antagonism. inhibition, % at 5 µM. hit rate 29% among 2,400;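 active = inhibition of at least 50%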
# EBI2 agonist = activates EBI2, counter-screen for EBI2 antagonists; 2,400 tested, under 10 active; shares compounds with EBI2 block; activation, % at 5 µM; AID 652000; EBI2-expressing cells, agonist mode, luminescence, 60 min; 0% vehicle, 100% 7α,25-dihydroxycholesterol control;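 active = activation of at least 50%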
# bGal counter = inhibits E. coli beta-galactosidase, counter-screen for EBI2 antagonists. shares compounds with EBI2 block. purified beta-galactosidase, luminescent Galacton Star, 15 min. inhibition, % at 5 µM. hit rate 1% among 2,400. AID 652176;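 active = replicate-average signal at least 3 plate SD below neutral wells, shown as high inhibition, flagging enzyme-inhibiting false positives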;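 note: higher means stronger loss of beta-gal luminescence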
# Numbers stand for hits; 0 = inactive; - = not tested or not shown. Most compounds without a hit are left out; they make up all but 1.5% or so of the library.
SMILES,APJ ag,CXCR6 block,CCR6 antag,APJ antagonist,EBI2 block,EBI2 conf,EBI2 agonist,bGal counter
COc1ccc([C@H]2CC(=O)C=C(c3ccc4c(c3)sc3ccccc34)C2)cc1,0,0,0,0,54.6,0,0,0
CC(=O)Nc1cccc(-c2cc(NC=O)c3ncc(-c4cccc(C(C)=O)c4)n3c2)c1,-,0,-,-,54,0,0,0
CCCNC(=O)c1cc(C2CCCN(S(=O)(=O)c3cccs3)C2)on1 (stereo not given),-,0,-,-,0,-,-,-
CCOC(=O)C1=CCN(S(=O)(=O)c2ccccc2Cl)C1c1ccc(C)cc1 (stereo not given),-,0,-,-,0,-,-,-
COc1ccc(Cl)cc1NC(=O)c1cccc(S(=O)(=O)Nc2c(C)n(C)n(-c3ccccc3)c2=O)c1,-,-,0,-,-,-,-,-
Cc1ccc(-c2cc(C#N)c(=O)n(Cc3c(Cl)cccc3Cl)c2)cc1,0,0,0,0,47,0,0,0
Cc1cc2oc(=O)cc(CN(Cc3ccccc3)Cc3ccccc3)c2cc1Cl,-,0,-,-,52,51,0,0
CC1=C(C(=O)N2CCOCC2)CC(CC(=O)NCCN2CCOCC2)C(=O)N1Cc1ccccc1 (stereo not given),-,0,-,-,0,-,-,-
CC(c1nc2ccccc2c(=O)[nH]1)N1CCN(S(=O)(=O)c2ccc(F)c(Cl)c2)CC1 (stereo not given),-,0,-,-,58.9,0,0,0
CCOc1ccc(C(=O)N2CCC(C(=O)c3ccc4c(c3)OCCO4)CC2)cc1,0,0,0,0,81.0,55.9,0,0
CCOC(=O)c1cnn(-c2nc(-c3cccc(F)c3)cs2)c1C(F)(F)F,0,0,0,0,48,0,0,0
C(=C\c1ccccc1)/CN1CCN(C(c2ccnc3ccccc23)c2nnnn2-c2ccc3c(c2)OCCO3)CC1 (stereo not given),-,0,-,-,0,-,-,-
CC(=O)Nc1cc(-c2ccccc2Cl)cn2c(-c3ccc(S(C)(=O)=O)cc3)cnc12,-,0,-,-,55,0,0,0
Cc1c(C)n(C)c2ccc(C(=O)N3CCN(c4ccccc4)CC3)cc12,0,0,0,0,0,-,-,-
CC(=O)Nc1cccc(C(=O)/C=C/c2ccc(/C=C/C(=O)c3cccc(NC(C)=O)c3)cc2)c1,0,-,-,0,-,-,-,-
CC1(C(=O)NC2CCCC2)CCC(=O)N1CCOc1ccccc1 (stereo not given),-,0,-,-,0,-,-,-
O=C(CCNS(=O)(=O)c1ccc(Br)cc1)NCCCSc1ccccc1,0,0,0,0,0,-,-,-
O=C(/C=C\c1cccs1)N1CCN(Cc2ccc3c(c2)OCO3)CC1,0,0,0,0,75,54,0,0
Cc1cccc(OCC(=O)N2CCN(C(=O)c3ccc([N+](=O)[O-])cc3)CC2)c1,0,0,0,0,47,0,0,0
COc1ccc(C(=O)/C=C2\C(=O)Nc3ccc(Br)cc32)cc1,-,0,0,-,78,70,0,0
CC(=O)NC(c1ccccc1)c1nc(-c2cccc(C#N)c2)cs1 (stereo not given),-,0,-,-,0,-,-,-
CCc1nc2ccc(C(=O)NCCOc3ccc(OC)cc3)cn2c1N(C)Cc1ccc(OC)cc1,-,0,-,-,62,0,0,0
COc1ccc(C(=O)/C=C/c2ccc(F)cc2)c(OC(=O)c2ccc([N+](=O)[O-])cc2)c1,0,0,0,0,54,0,0,0
CC(C)c1ccc(OCC(=O)NNC(=S)NC(=O)c2ccco2)c(Br)c1,0,0,0,0,0,-,-,-
Cc1ccc(C)c(N2CCN(C(=O)c3ccc4c(c3)c(C)c(C)n4C)CC2)c1,0,0,0,0,73,58,0,0
SMILES,APJ ag,CXCR6 block,CCR6 antag,APJ antagonist,EBI2 block,EBI2 conf,EBI2 agonist,bGal counter
O=C(C[C@@H]1C[C@H]2c3cc(NC(=O)c4cccnc4)ccc3O[C@H]2[C@H](CO)O1)NCc1ccc(Oc2ccccc2)cc1,-,0,-,-,0,-,-,-
Cc1ccc(N/C=C(\C#N)c2ccc(OCCCF)cc2)cc1,0,0,0,0,81.3,52.2,0,0
Cc1ccc(N(C(=O)c2snc(C(N)=O)c2N)C(C(=O)NC2CCCC2)c2ccc(C)o2)cc1 (stereo not given),0,0,0,0,68,70,0,0
COc1ccc(OCCNC(=O)c2ccc(C)cc2)cc1,0,0,0,0,0,-,-,-
CC(C)(C)NC(=O)C(C1CC1)n1c(=O)c(-c2ccco2)nc2ccccc21 (stereo not given),-,-,-,-,0,-,-,-
CCN(CC)CCn1c(NC(=O)c2ccc(Cl)cc2)nc2ccccc21,0,0,0,0,0,-,-,-
CCN(CC)CCSc1nnc2c3cc(F)ccc3n(Cc3ccccc3)c2n1,0,0,0,0,56,0,0,0
CCn1c(SCC(=O)NNC(=O)Cc2ccccc2)nnc1-c1ccccc1,0,0,0,0,0,-,-,-
Cc1ccc(OCCNC(=O)c2cccc(Oc3ccc(C(F)(F)F)cc3[N+](=O)[O-])c2)cc1,0,0,0,0,40.4,0,0,0
CC(=O)c1ccc(OC2(C)CCN(Cc3cc4ccccc4[nH]3)C2)cc1 (stereo not given),-,0,-,-,0,-,-,-
O=C(O)CN1C(=O)C=CC1=O,-,0,-,-,0,-,-,-
CCOC(=O)N1CCN(C(=O)/C=C/c2ccc(OC)cc2)CC1,0,0,0,0,89.6,74.8,0,0
CN(C)C(=O)c1cccc(-c2cnc3c(NC=O)cc(-c4ccccc4Cl)cn23)c1,-,0,-,-,62,0,0,0
O=C(/C=C/C=C/c1ccc2c(c1)OCO2)N1CCCCC1,0,0,0,0,0,-,-,-
CN1CCN(C(=O)/C=C/c2ccc3c(c2)OCO3)CC1,0,0,0,0,0,-,-,-
COc1ccc(C(c2nnnn2C2CCCCC2)N2CCN(C/C=C/c3ccccc3)CC2)cc1 (stereo not given),-,0,-,-,60,0,0,0
O=c1c2c3nc4ccccc4nc3n(Cc3ccccc3)c2ncn1Cc1ccco1,-,0,0,-,51,0,0,0
O=C(NCCN1C(=O)S/C(=C\c2ccc(Cl)cc2)C1=O)c1ccc(F)c(S(=O)(=O)N2CCOCC2)c1,0,0,0,0,67,0,0,0
CC(=O)Nc1cc(-c2ccc(CO)cc2)cn2c(-c3cccc(C(F)(F)F)c3)cnc12,-,0,-,-,46,0,0,0
O=C1C=C(O)c2c(O)cccc2C1=O,0,-,-,0,-,-,-,-
CCOC(=O)C1CCCN(c2c(NCCCN(CC)c3ccccc3)c(=O)c2=O)C1 (stereo not given),0,0,0,0,0,-,-,-
Cc1ccc(C(=O)N2CCC(C(=O)c3ccc(F)cc3)CC2)cc1,-,0,0,-,52,50,0,0
Cc1cc(C)cc(CC(=O)N2CCC2(C)C(=O)NS(=O)(=O)c2ccc(Br)cc2)c1 (stereo not given),-,0,-,-,0,-,-,-
CC(=O)Nc1ccc(Nc2cc(C)nc3c(-c4ccc(Cl)cc4)cnn23)cc1,0,0,0,0,53,0,0,0
